Publication PMC5760825 (Journal of Pharmaceutical Analysis, 2011)
Where two headings read alike, the source gives them in different places.

Experiments:
[1] = type: in vivo, human (healthy Chinese volunteers); settings: for Cmax: plasma
Procedure, shortened: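 Open-label, randomized, parallel-group study. Thirty healthy volunteers (5 men, 5 women per group) took single oral doses of 500, 1000 or 1500 mg glucosamine sulfate, as dispersible tablets, with 250 mL water after an overnight fast. The 500 mg group continued at 500 mg t.i.d. for 7 days, with troughs on days 4–7. Heparinized plasma was taken from 0 to 24 h. Cmax came from the observed curves, other parameters from non-compartmental analysis, and group differences from ANOVA.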

[2] = type: in vivo, human (healthy Chinese volunteers); settings: n=10; for Urine excretion (% of dose): single oral dose 1000 mg, mean±SD
[3] = type: in vitro ADME, human; settings: for Stability, Accuracy (% of nominal conc.): plasma
Procedure, shortened: (§1)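 Glucosamine was spiked into blank human matrix at low and high QC levels: plasma 0.020 and 1.66 μg/mL, urine 2.21 and 42.7 μg/mL, n=2. Freeze-thaw used 24 h at −20 °C, thawing at room temperature and 12 h refreezing, up to three cycles. Short-term storage was 8 h at room temperature and long-term storage up to 60 days at −20 °C. Samples were compared with fresh references and accuracy given as found versus nominal.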

[4] = type: in vitro ADME, human; settings: urine
Procedure, shortened: as §1

[5] = cited from earlier work
[6] = before administration, Chinese volunteers, n=30
[7] = multiple doses 500 mg t.i.d., 7th day, mean±SD, n=10
[8] = single oral dose 500 mg, mean±SD, n=10
[9] = single oral dose 1000 mg, mean±SD, n=10
[10] = single oral dose 1500 mg, mean±SD, n=10
[11] = before administration, Chinese volunteers

## 2-amino-2-deoxy-D-glucose [glucosamine]
[1]; 500 mg t.i.d. for 7 consecutive days vs single dose
  accumulation after multiple doses: no significant accumulation effects
[1]; 1500 mg vs 500 and 1000 mg dose groups, P<0.05
  dose linearity of absorption (dose-normalized AUC and Cmax): non-linear absorption at higher doses
[1]; after oral administration, all dose groups
  time at which peak concentration was reached: about 2 h
[1]; [6]
  plasma glucosamine baseline levels, mean: 16.7 ± 26.9 ng/mL
  plasma glucosamine baseline levels, range: 0 to 120 ng/mL
[1]; [7]
  AUC0–10: 1020 ± 240 ng·h/mL
  AUC0–∞: 1020 ± 240 ng·h/mL
  AUCss: 1000 ± 240 ng·h/mL
  Css_av: 125 ± 31 ng/mL
  Css_min: 59 ± 56 ng/mL
  DF: 1.90±0.93%
  MRT0–10: 2.70 ± 0.34 h
  Tmax: 1.90 ± 1.10 h
  t1/2: 1.41 ± 0.76 h
  Cmax: 294 ± 76 ng/mL
[1]; post-dosing
  time at which plasma glucosamine was eliminated to the baseline level: about 10 h
[1]; [8]
  AUC0–10: 1420 ± 200 ng·h/mL
  AUC0–∞: 1430 ± 210 ng·h/mL
  MRT0–10: 3.18 ± 0.71 h
  Tmax: 2.60 ± 1.39 h
  t1/2: 1.17 ± 0.40 h
[1]; [9]
  AUC0–10: 3370 ± 1020 ng·h/mL
  AUC0–∞: 3420 ± 1010 ng·h/mL
  MRT0–10: 3.57 ± 0.24 h
  Tmax: 2.70 ± 0.86 h
  t1/2: 1.32 ± 0.35 h
  Cmax: 795 ± 280 ng/mL
[1]; [10]
  AUC0–10: 4030 ± 1280 ng·h/mL
  AUC0–∞: 4180 ± 1400 ng·h/mL
  MRT0–10: 3.30 ± 0.61 h
  Tmax: 1.90 ± 0.84 h
  t1/2: 1.36 ± 0.94 h
  Cmax: 925 ± 280 ng/mL
[2]; [11]
  urine glucosamine levels (baseline), mean: 4.96 ± 1.74 µg/mL
  urine glucosamine levels (baseline), range: 2.79 to 8.07 µg/mL
[2]; 0–3 h after dosing
  Urine excretion (% of dose): 0.434±0.300%
[2]; 0–6 h after dosing
  Urine excretion (% of dose): 1.39±1.45%
[2]; 0–10 h after dosing
  Urine excretion (% of dose): 1.83±1.84%
[2]; 0–14 h after dosing
  Urine excretion (% of dose): 1.90±1.86%
[2]; 0–24 h after dosing
  Urine excretion (% of dose): 1.99±1.86%
[3]; 0.020 μg/mL, Freeze-thaw (n=3)
  Stability, Accuracy (% of nominal conc.): 100.0%
[3]; 0.020 μg/mL, Long-term after 60 d (−20 °C)
  Stability, Accuracy (% of nominal conc.): 90.0%
[3]; 1.660 μg/mL, Freeze-thaw (n=3)
  Stability, Accuracy (% of nominal conc.): 105.2%
[3]; 1.660 μg/mL, Long-term after 60 d (−20 °C)
  Stability, Accuracy (% of nominal conc.): 106.6%
[3]; 1.660 μg/mL, Short-term after 8 h (25 °C)
  Stability, Accuracy (% of nominal conc.): 98.4%
[3]; three freeze-thaw cycles, 8 h bench-top, −20 °C up to 2 months, plasma and urine
  stability in plasma and urine under different storage conditions: stable
[4]; 2.21 μg/mL, Freeze-thaw (n=3)
  Stability, Accuracy (% of nominal conc.): 106.6%
[4]; 2.21 μg/mL, Long-term after 60 d (−20 °C)
  Stability, Accuracy (% of nominal conc.): 99.2%
[4]; 2.21 μg/mL, Short-term after 8 h (25 °C)
  Stability, Accuracy (% of nominal conc.): 104.2%
[4]; 42.7 μg/mL, Freeze-thaw (n=3)
  Stability, Accuracy (% of nominal conc.): 105.3%
[4]; 42.7 μg/mL, Long-term after 60 d (−20 °C)
  Stability, Accuracy (% of nominal conc.): 103.7%
[4]; 42.7 μg/mL, Short-term after 8 h (25 °C)
  Stability, Accuracy (% of nominal conc.): 111.2%
[5]; Caucasian volunteers
  plasma glucosamine baseline levels, mean value: 45.3 ng/mL
[5]; human plasma
  Endogenous level of glucosamine in human plasma: 10 to 200 ng/mL
